According to PMC4391825 (Chembiochem : a European journal of chemical biology, 2014):

Key:
Assay type in all cases: biochemical
SaPanK [1] = target: T1, SaPanK (Staphylococcus aureus, UniProt Q8NVG0); assay: RP-HPLC of stepwise conversion to […]a; conditions: ATP, MgCl2; 100 mM Tris-HCl pH 7.60, 25 °C (large-scale mixture)
T1 sequence (Q8NVG0 1-267): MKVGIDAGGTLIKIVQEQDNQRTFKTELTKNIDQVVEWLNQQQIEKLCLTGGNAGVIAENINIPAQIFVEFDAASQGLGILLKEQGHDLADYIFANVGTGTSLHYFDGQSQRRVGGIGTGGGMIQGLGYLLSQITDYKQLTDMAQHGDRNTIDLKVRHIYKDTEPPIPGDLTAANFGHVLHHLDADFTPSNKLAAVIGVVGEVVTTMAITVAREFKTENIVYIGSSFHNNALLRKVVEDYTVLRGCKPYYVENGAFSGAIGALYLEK

SaPanK [2] = target: T1, SaPanK; assay: RP-HPLC of stepwise conversion to […]b; conditions: ATP, MgCl2; 100 mM Tris-HCl pH 7.60, 25 °C (large-scale mixture)
PhaECAv = target: T2, PhaECAv (Allochromatium vinosum, UniProt P45370); assay: continuous DTNB assay of CoA release, SigmaPlot fit
T2 sequence (P45370 1-355): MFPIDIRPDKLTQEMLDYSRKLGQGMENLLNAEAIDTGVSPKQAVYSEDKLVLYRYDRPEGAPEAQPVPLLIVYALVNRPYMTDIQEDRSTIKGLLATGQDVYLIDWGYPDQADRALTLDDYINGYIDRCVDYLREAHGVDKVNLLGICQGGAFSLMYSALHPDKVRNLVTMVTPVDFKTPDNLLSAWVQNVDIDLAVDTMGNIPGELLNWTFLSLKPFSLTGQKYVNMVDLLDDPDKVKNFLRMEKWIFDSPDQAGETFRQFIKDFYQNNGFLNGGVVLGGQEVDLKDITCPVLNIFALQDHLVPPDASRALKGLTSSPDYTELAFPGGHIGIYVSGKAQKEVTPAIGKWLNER
T2 sequence (P45372 1-357 partner): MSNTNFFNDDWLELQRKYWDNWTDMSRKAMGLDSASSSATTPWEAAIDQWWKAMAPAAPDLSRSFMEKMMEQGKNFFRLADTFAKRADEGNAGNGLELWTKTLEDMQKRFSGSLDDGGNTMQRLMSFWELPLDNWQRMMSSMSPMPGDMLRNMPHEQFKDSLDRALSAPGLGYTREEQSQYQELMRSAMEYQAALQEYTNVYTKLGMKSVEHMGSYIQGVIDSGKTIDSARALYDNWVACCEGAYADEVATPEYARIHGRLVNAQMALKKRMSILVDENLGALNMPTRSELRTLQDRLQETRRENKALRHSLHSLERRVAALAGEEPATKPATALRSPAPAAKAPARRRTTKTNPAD
Summary of the method: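 Purified wild-type PhaECAv at 5.80 nM, assayed at 30 °C in 100 mM KPi (pH 7.80) with 0.30 mM DTNB, 2 mg/mL BSA, HBCoA 0.025 to 1.60 mM, and test compound at varied concentrations. CoA release followed as A412 (ε 13.7 mM−1cm−1). Rates were taken from the initial fast-phase slope, in duplicate, and fitted to Michaelis-Menten inhibition models; Lineweaver-Burk plots assigned the mode.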

Row | Compound | Ki (PhaECAv) | other results
1 | CCCC(=O)O[C@H](C)CC(=O)O[C@H](C)CC(=O)CCCNC(=O)CCNC(=O)[C@H](O)C(C)(C)CO [17a, (R)-((R)-7-(3-((R)-2,4-dihydroxy-3,3-dimethylbutanamido)propanamido)-4-oxoheptan-2-yl) 3-(butyryloxy)butanoate] |  | RP-HPLC of stepwise conversion to 24a (SaPanK [1]): with sequential additions of SaPanK, EcCoaD, and EcCoaE, the resulting products were eluted faster
2 | CCCC(=O)O[C@H](C)CC(=O)O[C@H](C)CC(=O)O[C@H](C)CC(=O)CCCNC(=O)CCNC(=O)[C@H](O)C(C)(C)CO [17b, (R)-((R)-7-(3-((R)-2,4-dihydroxy-3,3-dimethylbutanamido)propanamido)-4-oxoheptan-2-yl) 3-((R)-3-(butyryloxy)butanoyloxy)butanoate] |  | RP-HPLC of stepwise conversion to 24b (SaPanK [2]): with sequential additions of SaPanK, EcCoaD, and EcCoaE, the resulting products were eluted faster
3 | CCCC(=O)O[C@H](C)CC(=O)O[C@H](C)CC(=O)CCCNC(=O)CCNC(=O)[C@H](O)C(C)(C)COP(=O)(O)OP(=O)(O)OC[C@H]1O[C@@H](n2cnc3c(N)ncnc32)[C@H](O)[C@@H]1OP(=O)(O)O [26a, sT-CH2-CoA] | 600 ± 30 µM | 

Further lines, with some results ahead:

Row | Ki (PhaECAv) | Compound | other results
4 | 500 ± 30 µM | CCCC(=O)O[C@H](C)CC(=O)O[C@H](C)CC(=O)O[C@H](C)CC(=O)CCCNC(=O)CCNC(=O)[C@H](O)C(C)(C)COP(=O)(O)OP(=O)(O)OC[C@H]1O[C@@H](n2cnc3c(N)ncnc32)[C@H](O)[C@@H]1OP(=O)(O)O [26b, sTet-CH2-CoA] | 
5 | 3130 ± 470 µM | CCCC(=O)O[C@H](C)CC(=O)O[C@H](C)CC=O [compound 29, sT-aldehyde] | 
